Results from PMC3225805 (Chemistry & biology, 2011).
Like-named read-outs stand apart in the source and are kept apart here.

Key:
Type in all cases: biochemical
[1] = target: T1, VLuc (Vibrio fischeri luciferase) (Aliivibrio fischeri, UniProt P19907); assay: luminescence inhibition, 1536-well CRC, FMN reductase-coupled; details: read-out: VLuc; 0.1 M sodium phosphate pH 7.0, 0.005% decanal, 0.1 mM NADH, 2 μM FMN, 0.1% BSA; partially purified enzyme
T1 sequence (P19907 1-354): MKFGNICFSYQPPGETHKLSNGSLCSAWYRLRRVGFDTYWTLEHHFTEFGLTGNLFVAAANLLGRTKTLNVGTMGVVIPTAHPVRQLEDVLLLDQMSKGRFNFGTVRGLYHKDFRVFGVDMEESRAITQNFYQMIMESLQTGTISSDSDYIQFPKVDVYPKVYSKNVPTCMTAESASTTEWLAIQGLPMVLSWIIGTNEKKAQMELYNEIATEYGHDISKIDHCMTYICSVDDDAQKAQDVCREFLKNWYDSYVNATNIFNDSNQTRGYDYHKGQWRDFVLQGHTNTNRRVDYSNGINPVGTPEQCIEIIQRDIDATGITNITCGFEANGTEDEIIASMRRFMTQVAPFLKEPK
T1 sequence (P19908 1-326 partner): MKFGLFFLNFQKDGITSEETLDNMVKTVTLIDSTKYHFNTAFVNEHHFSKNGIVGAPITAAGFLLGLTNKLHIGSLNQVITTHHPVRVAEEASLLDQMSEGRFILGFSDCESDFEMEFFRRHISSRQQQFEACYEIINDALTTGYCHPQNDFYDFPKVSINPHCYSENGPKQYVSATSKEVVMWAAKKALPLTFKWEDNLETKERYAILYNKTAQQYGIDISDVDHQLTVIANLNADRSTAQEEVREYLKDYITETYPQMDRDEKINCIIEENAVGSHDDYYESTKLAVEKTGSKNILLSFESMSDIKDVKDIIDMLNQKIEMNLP

[2] = target: T2, RLuc (Renilla reniformis luciferase) (Renilla reniformis, UniProt P27652); assay: luminescence inhibition, 1536-well CRC
T2 sequence (P27652 1-311): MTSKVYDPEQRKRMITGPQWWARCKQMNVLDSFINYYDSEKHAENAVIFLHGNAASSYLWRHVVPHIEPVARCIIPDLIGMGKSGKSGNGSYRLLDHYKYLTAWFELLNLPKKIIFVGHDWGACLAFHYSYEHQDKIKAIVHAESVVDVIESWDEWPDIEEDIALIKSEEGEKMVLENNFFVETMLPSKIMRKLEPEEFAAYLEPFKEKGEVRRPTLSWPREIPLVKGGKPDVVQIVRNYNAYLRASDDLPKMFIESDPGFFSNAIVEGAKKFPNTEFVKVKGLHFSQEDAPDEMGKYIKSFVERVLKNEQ
How it was run: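 Renilla reniformis luciferase in 1536-well format with 5 μM coelenterazine as substrate. Luminescence is measured over a test-compound concentration series. IC50 is taken from the fitted concentration-response curve and given as mean ±SD of at least 4 determinations.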

[3] = target: T3, LmLuc (Luciola mingrelica luciferase) (Luciola mingrelica, UniProt Q26304); assay: luminescence inhibition, 1536-well CRC
T3 sequence (Q26304 1-548): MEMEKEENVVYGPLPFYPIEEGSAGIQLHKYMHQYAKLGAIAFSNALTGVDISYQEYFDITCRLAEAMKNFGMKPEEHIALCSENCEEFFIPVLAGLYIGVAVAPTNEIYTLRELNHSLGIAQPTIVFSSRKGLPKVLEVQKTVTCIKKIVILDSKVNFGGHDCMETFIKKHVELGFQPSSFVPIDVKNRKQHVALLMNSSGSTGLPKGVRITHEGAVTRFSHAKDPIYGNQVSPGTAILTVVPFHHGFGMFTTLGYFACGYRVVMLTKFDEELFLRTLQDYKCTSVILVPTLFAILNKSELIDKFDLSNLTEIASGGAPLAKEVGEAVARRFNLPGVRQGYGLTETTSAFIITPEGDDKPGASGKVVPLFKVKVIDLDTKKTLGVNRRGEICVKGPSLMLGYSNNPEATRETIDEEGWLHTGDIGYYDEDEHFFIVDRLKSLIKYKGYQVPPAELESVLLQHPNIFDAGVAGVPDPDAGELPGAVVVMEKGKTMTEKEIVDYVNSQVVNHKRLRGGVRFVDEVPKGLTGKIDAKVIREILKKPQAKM
How it was run: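 Luciola mingrelica luciferase at 5 nM final in 1536-well format, run by the same protocol as the Photinus enzyme with 10 μM D-luciferin and 10 μM ATP. Luminescence is read over a test-compound titration. IC50 comes from curve fitting and is given as mean ±SD of at least 4 determinations.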

[4] = target: T4, FLuc (Photinus pyralis luciferase) (Photinus pyralis, UniProt P08659); assay: luminescence inhibition, 1536-well CRC
How it was run: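 Purified wild-type Photinus pyralis luciferase in 1536-well format, with 10 μM D-luciferin and 10 μM ATP as substrates. Luminescence is read across a concentration titration of test compound. IC50 comes from the fitted concentration-response curve and is given as mean ±SD of at least 4 determinations.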

[5] = target: T2, RLuc (Renilla reniformis luciferase); assay: luminescence inhibition, 1536-well CRC; details: read-out: % inhibition at 57 μM (inactive)
[6] = target: T3, LmLuc (Luciola mingrelica luciferase); assay: luminescence inhibition, 1536-well CRC; details: read-out: % inhibition at 57 μM (inactive)
[7] = target: T4, FLuc (Photinus pyralis luciferase); assay: luminescence inhibition, 1536-well CRC; details: read-out: % inhibition at 57 μM (inactive)
[8] = read-out: LmLuc, 10 μM D-luciferin and ATP, 5 nM enzyme
[9] = read-out: FLuc, 10 μM D-luciferin and ATP

T4 sequence (P08659 whole entry): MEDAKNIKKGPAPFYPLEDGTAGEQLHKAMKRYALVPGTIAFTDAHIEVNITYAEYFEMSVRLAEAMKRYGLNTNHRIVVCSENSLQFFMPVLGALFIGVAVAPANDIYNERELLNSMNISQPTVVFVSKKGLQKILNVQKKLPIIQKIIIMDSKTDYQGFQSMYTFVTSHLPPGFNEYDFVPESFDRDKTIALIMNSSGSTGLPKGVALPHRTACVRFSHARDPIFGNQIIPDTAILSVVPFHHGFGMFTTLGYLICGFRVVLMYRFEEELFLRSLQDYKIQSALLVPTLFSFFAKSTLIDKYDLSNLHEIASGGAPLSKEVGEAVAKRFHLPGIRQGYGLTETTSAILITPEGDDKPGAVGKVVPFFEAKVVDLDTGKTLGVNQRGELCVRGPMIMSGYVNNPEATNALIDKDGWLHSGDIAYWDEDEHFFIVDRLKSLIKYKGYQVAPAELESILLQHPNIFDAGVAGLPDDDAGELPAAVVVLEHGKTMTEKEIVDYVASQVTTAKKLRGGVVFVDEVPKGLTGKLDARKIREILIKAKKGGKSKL

IC50 [1] [µM]	IC50 [3, 8] [µM]	IC50 [4, 9] [µM]	Compound	also measured
6.5 ± 3.3	0.1 ± 0.03		CC(C)(O)[C@H]1Cc2cc(/C=C3\OC(=O)C(c4ccc5c(c4)C[C@H](C(C)(C)O)O5)=C3O)ccc2O1 [compound 5, aspulvinone J-CR]	IC50 ([2]; read-out: RLuc, 5 μM coelenterazine): > 57 µM
	2.5 ± 0.5	3.6 ± 1.5	aspulvinone F [compound 2]	IC50 ([2]; read-out: Ultra, 5 μM coelenterazine): > 57 µM
> 57			O=C1O/C(=C\c2ccc(O)cc2)C(O)=C1c1ccc(O)cc1 [compound 1, aspulvinone E]	IC50 [3]: 3.6 ± 1.1 µM; inhibition at 57 µM [5]: < 20%; IC50 [4]: 1.4 ± 1.6 µM
12 ± 2.3	0.5 ± 0.2	0.72 ± 0.4	aspulvinone I-CR [compound 4]	
18 ± 8	5.3 ± 5.9	1.7 ± 1.6	aspulvinone M-CR [compound 8]	
	14.8 ± 2.8	18.6 ± 8.8	benzofuran [compound 12]	
			COC(=O)[C@@]1(Cc2ccc(O)c(CC=C(C)C)c2)OC(=O)C(O)=C1c1ccc(O)cc1 [compound 10, butyrolactone I]	inhibition at 57 µM [6]: < 20%; IC50 [2]: > 57 µM; inhibition at 57 µM [7]: < 20%
			COC(=O)[C@]1(Cc2ccc(O)c(CC3OC3(C)C)c2)OC(=O)C(O)=C1c1ccc(O)cc1 (stereo partly drawn) [compound 11, butyrolactone III]	inhibition at 57 µM [6]: < 20%; inhibition at 57 µM [5]: < 20%; inhibition at 57 µM [7]: < 20%
